Square brackets hold non-standard residues; d marks the D form. Peptide text beside a SMILES is read from it. * marks the point of attachment. Hmp(2R,3S) = CC[C@H](C)[C@@H](O)C(=O)O; Sta = CC(C)C[C@H](N)[C@@H](O)CC(=O)O; NMe2Val = CC(C)[C@@H](C(=O)*)N(C)C; dNMeF = CN[C@H](Cc1ccccc1)C(=O)O; NMeQ = CN[C@@H](CCC(N)=O)C(=O)O; dHiv = CC(C)[C@@H](O)C(=O)O; Hiv = CC(C)[C@H](O)C(=O)O; Isovaleryl = CC(C)CC(=O)*
Experiments:
[1] = biological target: T1, ADAM10 (Homo sapiens, UniProt O14672); assay: Protease inhibition screen and IC50 assay, ADAM10; type: biochemical; settings: 10 μM, panel of 59 proteases
T1 sequence (O14672 214-748): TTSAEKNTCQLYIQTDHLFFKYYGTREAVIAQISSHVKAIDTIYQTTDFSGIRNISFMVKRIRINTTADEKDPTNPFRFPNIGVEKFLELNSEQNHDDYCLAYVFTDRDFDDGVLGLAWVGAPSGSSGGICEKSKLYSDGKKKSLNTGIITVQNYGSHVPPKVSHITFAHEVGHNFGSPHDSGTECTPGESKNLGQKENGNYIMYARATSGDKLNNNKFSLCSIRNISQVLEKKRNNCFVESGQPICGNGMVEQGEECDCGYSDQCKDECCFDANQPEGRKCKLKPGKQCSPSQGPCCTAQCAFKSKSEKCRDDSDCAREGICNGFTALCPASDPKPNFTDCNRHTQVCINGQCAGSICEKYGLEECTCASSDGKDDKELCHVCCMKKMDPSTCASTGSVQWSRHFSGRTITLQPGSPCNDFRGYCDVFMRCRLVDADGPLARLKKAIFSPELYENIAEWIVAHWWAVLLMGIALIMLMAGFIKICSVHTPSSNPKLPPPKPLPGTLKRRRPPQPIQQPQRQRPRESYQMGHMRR

[2] = tested on: monocyte derived dendritic cells and CD4+ T cells (allogeneic); assay: Allogeneic mixed lymphocyte reaction; type: cell-based, human; settings: allogeneic MLR
[3] = tested on: MCF7 cell lysate (cellular cathepsins D and E); assay: Inhibition of cellular cathepsins in MCF7 cell lysate; type: biochemical
[4] = biological target: T2, ADAM9 (Homo sapiens, UniProt Q13443); assay: Protease inhibition screen and IC50 assay, ADAM9; type: biochemical; settings: 10 μM, panel of 59 proteases
T2 sequence (Q13443 29-819): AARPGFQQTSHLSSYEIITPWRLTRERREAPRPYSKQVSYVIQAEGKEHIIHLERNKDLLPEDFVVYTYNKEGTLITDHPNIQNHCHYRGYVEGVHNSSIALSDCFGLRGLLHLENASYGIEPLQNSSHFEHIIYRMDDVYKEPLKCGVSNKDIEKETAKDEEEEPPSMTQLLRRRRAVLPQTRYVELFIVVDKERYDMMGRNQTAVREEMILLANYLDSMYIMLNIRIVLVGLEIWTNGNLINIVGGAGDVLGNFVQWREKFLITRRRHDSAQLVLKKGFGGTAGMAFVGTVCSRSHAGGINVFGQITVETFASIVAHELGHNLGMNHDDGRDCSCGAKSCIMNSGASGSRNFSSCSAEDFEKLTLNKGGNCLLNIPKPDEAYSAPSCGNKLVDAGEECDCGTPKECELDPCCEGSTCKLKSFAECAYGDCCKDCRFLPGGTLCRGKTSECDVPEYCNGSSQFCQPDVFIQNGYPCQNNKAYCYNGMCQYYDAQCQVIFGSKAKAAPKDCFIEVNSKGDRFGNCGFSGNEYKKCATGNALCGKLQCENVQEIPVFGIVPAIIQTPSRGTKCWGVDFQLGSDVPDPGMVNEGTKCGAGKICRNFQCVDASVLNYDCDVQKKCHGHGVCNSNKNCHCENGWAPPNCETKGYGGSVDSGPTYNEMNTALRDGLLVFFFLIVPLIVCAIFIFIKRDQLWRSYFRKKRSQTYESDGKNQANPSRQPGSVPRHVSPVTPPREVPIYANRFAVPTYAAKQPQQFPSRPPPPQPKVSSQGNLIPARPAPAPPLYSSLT

[5] = biological target: TACE (Homo sapiens, UniProt P78536); assay: Protease inhibition screen and IC50 assay, TACE; type: biochemical; settings: 10 μM, panel of 59 proteases
Chain of TACE (P78536 215-824): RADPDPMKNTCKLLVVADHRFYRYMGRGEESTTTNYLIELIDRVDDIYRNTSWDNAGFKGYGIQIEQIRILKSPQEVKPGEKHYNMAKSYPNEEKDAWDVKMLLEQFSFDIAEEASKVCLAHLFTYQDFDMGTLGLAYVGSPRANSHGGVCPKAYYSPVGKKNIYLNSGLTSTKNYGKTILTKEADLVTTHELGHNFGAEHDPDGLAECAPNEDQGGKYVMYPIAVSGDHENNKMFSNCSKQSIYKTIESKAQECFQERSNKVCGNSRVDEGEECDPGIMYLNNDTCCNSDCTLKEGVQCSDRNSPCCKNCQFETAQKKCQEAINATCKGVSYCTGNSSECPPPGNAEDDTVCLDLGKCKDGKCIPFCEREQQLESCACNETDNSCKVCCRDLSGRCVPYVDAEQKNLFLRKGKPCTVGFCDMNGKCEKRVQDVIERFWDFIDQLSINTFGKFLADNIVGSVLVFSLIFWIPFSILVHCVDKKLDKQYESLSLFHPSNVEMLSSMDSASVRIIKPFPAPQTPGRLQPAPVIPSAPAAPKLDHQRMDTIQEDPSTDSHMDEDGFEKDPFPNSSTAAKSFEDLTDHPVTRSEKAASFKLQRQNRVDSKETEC

[6] = tested on: monocyte derived dendritic cells and CD4+ T cells (autologous); assay: Autologous mixed lymphocyte reaction; type: cell-based, human; settings: autologous MLR
[7] = tested on: human peripheral blood mononuclear cells (CD3+ T cells); assay: T cell proliferation in PBMCs in response to exogenous antigen; type: cell-based
In short: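 Human PBMCs were isolated from buffy coats by Ficoll-Hypaque density gradient centrifugation, washed in PBS, and checked for viability by trypan blue. They were cultured in RPMI 1640 with 2 mM L-glutamine, penicillin/streptomycin and 10% FBS, with test compound at various concentrations. Cells were antibody-stained for 30 min at 4 °C, then permeabilised for intracellular staining and fixed in 2% paraformaldehyde. Lymphocytes were gated by forward/side scatter, with 50,000 cells per sample and isotype controls.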

[8] = Solubility in DMSO for dilution series; type: physicochemical
[9] = biological target: T3, Cathepsin E (Homo sapiens, UniProt P14091); assay: Protease inhibition screen and IC50 assay, cathepsin E; type: biochemical; settings: result in words
T3 sequence (P14091 54-396): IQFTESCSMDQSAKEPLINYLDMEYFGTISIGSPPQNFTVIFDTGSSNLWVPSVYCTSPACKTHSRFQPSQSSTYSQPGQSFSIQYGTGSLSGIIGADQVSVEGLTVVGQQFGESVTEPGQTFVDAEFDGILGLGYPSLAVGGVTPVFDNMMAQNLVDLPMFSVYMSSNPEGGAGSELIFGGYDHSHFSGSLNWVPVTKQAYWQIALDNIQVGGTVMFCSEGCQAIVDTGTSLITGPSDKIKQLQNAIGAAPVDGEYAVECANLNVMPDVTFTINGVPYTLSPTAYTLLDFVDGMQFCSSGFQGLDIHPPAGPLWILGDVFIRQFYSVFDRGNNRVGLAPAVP

In the case of `COC(=O)[C@@H]1CCCN1C(=O)[C@@H](Cc1ccccc1)N(C)C(=O)[C@H](C)NC(=O)[C@@H](NC(=O)C[C@H](O)[C@H](CC(C)C)NC(=O)[C@H](CC(N)=O)NC(=O)[C@H](CC(C)C)NC(=O)[C@H](OC(=O)[C@@H](OC(=O)[C@H](C(C)C)N(C)C)C(C)C)C(C)C)[C@@H](C)O` [Compound 1, grassystatin A] (NMe2Val-[Hiv][dHiv]LN[Sta]TA[dNMeF]P-OMe), the “inhibitory activity in protease screen” value [1] is reported as “compromised activities”, the IFN-γ production [2] is reported as “significant downregulation” and the IL-17 production [2] is reported as “significant downregulation”. The “decrease in potency compared to purified cathepsin E” value ([3]; MCF7 lysate) was 564 fold, the “difference in IC50 compared to pepstatin A” value ([3]; MCF7 lysate) was 100 fold and the IC50 ([3]; read-out: apparent IC50, MCF7 lysate treated directly) was roughly 500 nM. The “inhibitory activity in protease screen” value [4] was “compromised activities”, the “inhibitory activity in protease screen” value [5] was “compromised activities” and the “interferon-γ (IFN-γ) in response to antigen presentation” value [6] was “inhibit upregulation”. For the same compound, the “interleukin-17 (IL-17) in response to antigen presentation” value [6] was “inhibit upregulation”, the T cell proliferation ([6]; TTc + PMA, 5 days) was “reduce T cell proliferation in a dose dependent manner” and the “T cell proliferation in response to exogenous antigen (TTc)” value ([7]; 10 μM, CD3+ lymphocytes) was “significantly reduce”. For the same compound, the T cell viability ([7]; same experiment, data not shown) was “unaffected”.

In the case of `CC[C@H](C)[C@H](NC(=O)C[C@H](O)[C@H](CC(C)C)NC(=O)[C@H](CCC(N)=O)N(C)C(=O)[C@H](CC(C)C)NC(=O)[C@H](O)[C@@H](C)CC)C(=O)NCC(=O)N(C)[C@H](Cc1ccccc1)C(=O)N1CCC[C@H]1C(=O)OC` [Compound 3, grassystatin C] ({Hmp(2R,3S)}-L[NMeQ][Sta]IG[dNMeF]P-OMe), the “solubility in DMSO” value [8] is reported as “insoluble in DMSO”.

In the case of `CC(C)CC(=O)N[C@H](C(=O)N[C@H](C(=O)N[C@@H](CC(C)C)[C@@H](O)CC(=O)N[C@@H](C)C(=O)N[C@@H](CC(C)C)[C@@H](O)CC(=O)O)C(C)C)C(C)C` [Pepstatin A, pepstatin A] (Isovaleryl-VV[Sta]A[Sta]-OH), the “discrimination between cathepsins D and E” value [9] is reported as “did not discriminate”.
